Data as given in ChEMBL document CHEMBL1649384, “Synthesis and antiproliferative activity of novel symmetrical alkylthio- and alkylseleno-imidocarbamates” (Eur J Med Chem, 2011).

Columns and labels:
PC-3 [1] = experiment: Cytotoxicity against human PC3 cells after 72 hrs by CV method; type: functional; conditions: PC-3, 72 h
Method in brief: (§1)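 Crystal violet check of the MTT data: eight concentrations between 0.01 and 100, with 72 h exposure. Cells were fixed in 4% formaldehyde for at least 20 min, then stained with 0.1% crystal violet for 30 min. GI₅₀ is the concentration halving growth relative to untreated controls.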

[2] = Cytotoxicity against human MCF10A cells after 72 hrs by MTT assay; type: cell-based, MCF-10A; conditions: for GI50 at 72 h: MCF10A cells; for LC50 / TGI: mcf-10a, 72 h
Method in brief: (§2)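 Cells seeded per well: Hep-G2 1×10⁴, HT-29 4×10³, K-562 4×10³, MCF-7 1.2×10⁴, MCF-10A 7×10³, PC-3 2×10³. MCF-10A were grown in supplemented MEBM at 37 °C, 5% CO₂. Five concentrations were tested between 0.01 and 100, with 72 h exposure. Formazan was read by A590. GI₅₀ was taken relative to untreated controls, from at least three independent experiments.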

PC-3 [3] = experiment: Cytotoxicity against human PC3 cells after 72 hrs by MTT assay; type: functional; conditions: PC-3, 72 h; for CC50: read-out: LC50 (the source's name); method in brief: as §2
HepG2 = experiment: Cytotoxicity against human HepG2 cells after 72 hrs by MTT assay; type: functional; conditions: HepG2, 72 h; for CC50: read-out: LC50 (the source's name); method in brief: as §2
K562 = experiment: Cytotoxicity against human K562 cells after 72 hrs by MTT assay; type: functional; conditions: K562, 72 h; for CC50: read-out: LC50 (the source's name); method in brief: as §2
HT-29 [4] = experiment: Cytotoxicity against human HT-29 cells after 72 hrs by CV method; type: functional; conditions: HT-29, 72 h; method in brief: as §1
HT-29 [5] = experiment: Cytotoxicity against human HT-29 cells after 72 hrs by MTT assay; type: functional; conditions: HT-29, 72 h; for CC50: read-out: LC50 (the source's name); method in brief: as §2
MCF7 [6] = experiment: Cytotoxicity against human MCF7 cells after 72 hrs by MTT assay; type: functional; conditions: MCF7, 72 h; method in brief: as §2
MCF7 [7] = experiment: Induction of apoptosis in human MCF7 cells assessed as apoptotic cells at 15 uM after 24 hrs by TUNEL assay; type: functional
Method in brief: (§3)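 TUNEL (Apo-Direct) on MCF-7 cells treated with compound or vehicle, with camptothecin as positive control. Cells were fixed in paraformaldehyde and then ethanol, labelled with FITC-dUTP for 1 h at 37 °C, counterstained with PI/RNase, and analysed by flow cytometry. Read-out is % apoptotic cells, mean ± SEM of three independent experiments in duplicate wells.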

MCF7 [8] = experiment: Induction of apoptosis in human MCF7 cells assessed as accumulation at G0/G1 phase at 15 uM after 48 hrs by DNA flow cytometric assay; type: functional
Method in brief: (§4)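 Exponentially growing MCF-7 cells were given compound or vehicle, with camptothecin as positive control. Cells were fixed in 1% paraformaldehyde in PBS pH 7.4 on ice for 1 h, then in 70% ethanol at −20 °C for 30 min. They were stained with PI/RNase for 30 min at RT in the dark. DNA content was measured by flow cytometry as % of total cells. Mean ± SEM of three independent experiments, duplicate wells.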

MCF7 [9] = experiment: Induction of apoptosis in human MCF7 cells assessed as accumulation at S phase at 15 uM after 48 hrs by DNA flow cytometric assay; type: functional; method in brief: as §4
MCF7 [10] = experiment: Induction of apoptosis in human MCF7 cells assessed as apoptotic cells at 15 uM after 48 hrs by TUNEL assay; type: functional; method in brief: as §3
MCF7 [11] = experiment: Induction of apoptosis in human MCF7 cells assessed as accumulation at subG1 phase at 15 uM after 24 hrs by DNA flow cytometric assay; type: functional; method in brief: as §4
MCF7 [12] = experiment: Induction of apoptosis in human MCF7 cells assessed as accumulation at G0/G1 phase at 15 uM after 24 hrs by DNA flow cytometric assay; type: functional; method in brief: as §4
MCF7 [13] = experiment: Induction of apoptosis in human MCF7 cells assessed as accumulation at subG1 phase at 15 uM after 48 hrs by DNA flow cytometric assay; type: functional; method in brief: as §4
MCF7 [14] = experiment: Induction of apoptosis in human MCF7 cells assessed as accumulation at G2/M phase at 15 uM after 48 hrs by DNA flow cytometric assay; type: functional; method in brief: as §4
MCF7 [15] = experiment: Induction of apoptosis in human MCF7 cells assessed as accumulation at S phase at 15 uM after 24 hrs by DNA flow cytometric assay; type: functional; method in brief: as §4
MCF7 [16] = experiment: Induction of apoptosis in human MCF7 cells assessed as accumulation at G2/M phase at 15 uM after 24 hrs by DNA flow cytometric assay; type: functional; method in brief: as §4

| SMILES | GI50 (PC-3 [1]) [µM] | GI50 at 72 h [2] [µM] | LC50 [2] [µM] | TGI [2] [µM] | GI50 (PC-3 [3]) [µM] | TGI (PC-3 [3]) [µM] | CC50 (PC-3 [3]) [µM] | GI50 (HepG2) [µM] | TGI (HepG2) [µM] | CC50 (HepG2) [µM] | GI50 (K562) [µM] | TGI (K562) [µM] | CC50 (K562) [µM] | GI50 (HT-29 [4]) [µM] | GI50 (HT-29 [5]) [nM] | TGI (HT-29 [5]) [µM] | CC50 (HT-29 [5]) [µM] | GI50 (MCF7 [6]) [µM] | LC50 (MCF7 [6]) [µM] | TGI (MCF7 [6]) [µM] | also measured |
| --- | --- | --- | --- | --- | --- | --- | --- | --- | --- | --- | --- | --- | --- | --- | --- | --- | --- | --- | --- | --- | --- |
| C[Se]/C(=N\C(=O)c1ccco1)NC(=O)c1ccco1 | 0.16 | 5.94 | 98.07 | 40.16 | 0.36 | 56.7 | > 100 | 0.76 | 8.66 | > 100 | 8.78 | > 100 | > 100 | 1 | 0.05 | > 100 | > 100 | 0.03 | > 100 | 88.9 |  |
| C[Se]/C(=N\C(=O)c1cccs1)NC(=O)c1cccs1 | 0.63 | 9.26 | 73.51 | 41.14 | 1.34 | 63 | > 100 | 0.63 | 1.5 | 12.5 | 6.07 | > 100 | > 100 | 9 | 0.34 | > 100 | > 100 | 0.0034 | > 100 | 5.64 | Activity (MCF7 [7]): 29.35%; Activity (MCF7 [8]): 35.25%; Activity (MCF7 [9]): 25.21%; Activity (MCF7 [10]): 71.08%; Activity (MCF7 [11]): 9.31%; Activity (MCF7 [12]): 45.32%; Activity (MCF7 [13]): 14.14%; Activity (MCF7 [14]): 22.74%; Activity (MCF7 [15]): 18.3%; Activity (MCF7 [16]): 23.85% |
| C[Se]/C(=N\C(=O)c1cnc2ccccc2c1)NC(=O)c1cnc2ccccc2c1 | 1.42 | 20.3 | 83.86 | 52.1 | 2.33 | 43.6 | > 100 | 4.16 | 23.7 | 87.8 | 3.8 | 29.9 | 74.8 | 0.46 | 200 | > 100 | > 100 | 0.66 | 60.7 | 8.03 | Activity (MCF7 [8]): 32.87%; Activity (MCF7 [9]): 32.68%; Activity (MCF7 [10]): 27.19%; Activity (MCF7 [11]): 10.29%; Activity (MCF7 [12]): 73.06%; Activity (MCF7 [13]): 11.34%; Activity (MCF7 [14]): 19.97%; Activity (MCF7 [15]): 8.1%; Activity (MCF7 [16]): 7.21% |
| CC[C@@]1(O)C(=O)OCc2c1cc1n(c2=O)Cc2cc3ccccc3nc2-1 [CAMPTOTHECIN] |  |  |  |  | 0.06 | > 100 | > 100 |  |  |  | 0.06 | 50.1 | > 100 |  | 50 | 31.6 | 31.6 | 0.01 |  | 0.16 | Activity (MCF7 [7]): 21.25%; Activity (MCF7 [8]): 41.61%; Activity (MCF7 [9]): 16.91%; Activity (MCF7 [10]): 71.45%; Activity (MCF7 [11]): 10.92%; Activity (MCF7 [12]): 65.62%; Activity (MCF7 [13]): 25.73%; Activity (MCF7 [14]): 15.15%; Activity (MCF7 [15]): 10.4%; Activity (MCF7 [16]): 11.51% |
